Reference: ChEMBL document CHEMBL4609986 (Bioorg Med Chem, 2020)

How the values were obtained:
Homo sapiens = species on record: Homo sapiens; experiment: Selectivity index, ratio of CC50 for human HEK293T cells transfected with DYRK1A co-tranfected with Renilla plasmid, pGL3-NFAT and NFATc1 assessed as reduction in luciferase activity by measuring cell number to EC50 for human DYRK1A transfected in HEK293T cells co-transfected with Renilla plasmid, pGL3-NFAT and NFATc1 assessed as derepression of NFAT-dependent luciferase activity measured after 48 hrs by luciferase assay; format: cell-based
Method in brief: (§1)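 HEK293T cells transfected with PEI using DYRK1A, Renilla plasmid, IL-2-based pGL3-NFAT firefly reporter and NFATc1. Next day the same transfected population was split into 96-well plates; 6 h later cells were treated for 48 h (11-point dose curve, n = 4), then lysed. EC50 from firefly/Renilla ratio, 4-parameter agonist fit. CC50 from loss of constitutive Renilla signal, 4-parameter inhibitor fit.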

[1] = target: T1, Dual specificity tyrosine-phosphorylation-regulated kinase 1A (Homo sapiens, UniProt Q13627); experiment: Inhibition of human DYRK1A transfected in HEK293T cells co-transfected with Renilla plasmid, pGL3-NFAT and NFATc1 assessed as derepression of NFAT-dependent luciferase activity measured after 48 hrs by luciferase assay; format: cell-based, HEK-293T; method in brief: as §1
[2] = (§2) Cytotoxicity against human HEK293T cells transfected with DYRK1A co-tranfected with Renilla plasmid, pGL3-NFAT and NFATc1 assessed as reduction in luciferase activity by measuring cell number; format: cell-based, HEK-293T; method in brief: as §1
HEK-293T = experiment: as §2; format: cell-based; settings: hek-293t; method in brief: as §1
[3] = Cytotoxicity against mouse R7T1 cells assessed as reduction in cell viability measured after 48 hrs by Hoechst 33342 staining based analysis
Method in brief: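 Mouse R7T1 β-cells cultured in high-glucose DMEM with 10% FBS, doxycycline and pyruvate, plated at 25,000 cells/well. Treated in quadruplicate 6 h later (0.169–10,000 nM) for 48 h. Cells fixed in paraformaldehyde and stained with 4 μM Hoechst 33342; nuclei counted by high-content imaging.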

[4] = Selectivity index, ratio of CC50 for mouse R7T1 cells assessed as reduction in cell viability measured after 48 hrs by Hoechst 33342 staining based analysis to MEC for inhibition of DYRK1A in human pancreatic islets assessed as induction of pancreatic beta-cells replication measured after 48 hrs by Hoechst 33342 staining based analysis
[5] = target: T1, Dual specificity tyrosine-phosphorylation-regulated kinase 1A; experiment: Inhibition of DYRK1A in human pancreatic islets assessed as induction of pancreatic beta-cells replication measured after 48 hrs by Hoechst 33342 staining based analysis
Method in brief: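 Human islets (85-95% purity) rested 12 h in low-glucose DMEM with 10% FBS and 20 nM exendin-4. Dispersed to single cells and plated on 804G-conditioned-matrix 384-well plates for 48 h. Treated 48 h, then fixed with 4% PFA. Stained with anti-insulin, anti-Ki-67 and 4 μM Hoechst 33342; Ki67+Insulin+/Insulin+ scored by high-content imaging against per-plate cutoffs.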

| Structure (SMILES) | Ratio CC50/EC50 (Homo sapiens) | EC50 [1] [nM] | CC50 [2] [nM] | CC50 (HEK-293T) [nM] | CC50 [3] [nM] | Selectivity Index [4] | MEC [5] [nM] |
| --- | --- | --- | --- | --- | --- | --- | --- |
| CCCNC(=O)c1cnc2ccc(-c3cc(Cl)c(O)c(Cl)c3)nc2c1N[C@H]1CC[C@H](CN(C)C)CC1 | 7 | 6 | 38 |  |  |  |  |
| CCOC(=O)c1cnc2ccc(-c3cc(C)nc(C)c3)nc2c1N[C@H]1CC[C@H](CN(C)C)CC1 |  | > 10000 | > 10000 |  |  |  |  |
| CN(C)C[C@H]1CC[C@H](Nc2c(C(=O)N(C)C)cnc3ccc(-c4cc(Cl)c(O)c(Cl)c4)nc23)CC1 | > 28 | 354 |  | > 10000 |  |  |  |
| CCOC(=O)c1cnc2ccc(-c3cc(Cl)c(O)c(Cl)c3)nc2c1N[C@H]1CC[C@H](C(N)=O)CC1 | > 8 | 1250 | > 10000 |  |  |  |  |
| CNC(=O)c1cnc2ccc(-c3cc(Cl)c(O)c(Cl)c3)nc2c1N[C@H]1CC[C@H](CN(C)C)CC1 | 6 | 6 | 36 |  |  |  |  |
| CC(=O)NC[C@H]1CC[C@H](Nc2c(CO)cnc3ccc(-c4cc(Cl)c(O)c(Cl)c4)nc23)CC1 | 71 | 16 |  | 1140 | 1710 | 3.4 | 500 |
| CN(C)C[C@H]1CC[C@H](Nc2c(C(N)=O)cnc3ccc(-c4cc(Cl)c(O)c(Cl)c4)nc23)CC1 | 4 | 15 | 69 |  |  |  |  |
| CC(C)CNC(=O)c1cnc2ccc(-c3cc(Cl)c(O)c(Cl)c3)nc2c1N[C@H]1CC[C@H](CN(C)C)CC1 | 3 | 6 | 16 |  |  |  |  |
| CCOC(=O)c1cnc2ccc(-c3cc(Cl)cc(Cl)c3)nc2c1N[C@H]1CC[C@H](CN(C)C)CC1 |  | > 10000 | > 10000 |  |  |  |  |
| CCOC(=O)c1cnc2ccc(-c3ccnc(O)c3)nc2c1N[C@H]1CC[C@H](CN(C)C)CC1 | 6 | 383 | 2360 |  |  |  |  |
| CCCCNC(=O)c1cnc2ccc(-c3cc(Cl)c(O)c(Cl)c3)nc2c1N[C@H]1CC[C@H](C(N)=O)CC1 | 39 | 175 |  | 6850 | 1790 | 14 | 125 |
| CCCCNC(=O)c1cnc2ccc(-c3cc(Cl)c(O)c(Cl)c3)nc2c1N[C@H]1CC[C@H](CN2CCOCC2)CC1 | 18 | 4 | 79 |  |  |  |  |
| CCOC(=O)c1cnc2ccc(-c3cc(Cl)c(O)c(Cl)c3)nc2c1N1CCNCC1 | > 137 | 73 | 10000 |  | > 10000 | >40 | 250 |
| CCOC(=O)c1cnc2ccc(-c3cc(Cl)c(O)c(Cl)c3)nc2c1N[C@H]1CC[C@H](CO)CC1 | 27 | 100 | 2670 |  | 785 | 3.1 | 250 |
| CCOC(=O)c1cnc2ccc(-c3cc(Cl)c(O)c(Cl)c3)nc2c1N1CCOCC1 | 35 | 105 | 3680 |  |  |  |  |
| CCOC(=O)c1cnc2ccc(-c3ccnc(N)c3)nc2c1N[C@H]1CC[C@H](CN(C)C)CC1 | 19 | 59 | 1130 |  | 328 | 15 | 22 |
| CCOC(=O)c1cnc2ccc(-c3cc(Cl)c(O)c(Cl)c3)nc2c1N[C@H]1CC[C@H](N)CC1 | 5 | 9 | 44 |  |  |  |  |
| NC(=O)C[C@H]1CC[C@H](Nc2c(CO)cnc3ccc(-c4cc(Cl)c(O)c(Cl)c4)nc23)CC1 | 27 | 74 | 1970 |  | 1080 | 2.2 | 500 |
| CCNC(=O)c1cnc2ccc(-c3cc(Cl)c(O)c(Cl)c3)nc2c1N[C@H]1CC[C@H](CN(C)C)CC1 | 7 | 6 | 39 |  |  |  |  |
| CCOC(=O)c1cnc2ccc(-c3ccnc(N)c3)nc2c1N[C@H]1CC[C@H](CN2CCCC2)CC1 | 7 | 108 | 756 |  |  |  |  |
| CC(C)CCNC(=O)c1cnc2ccc(-c3cc(Cl)c(O)c(Cl)c3)nc2c1N[C@H]1CC[C@H](CN(C)C)CC1 | 8 | 3 | 21 |  |  |  |  |

| Structure (SMILES) | Ratio CC50/EC50 (Homo sapiens) | EC50 [1] [nM] | CC50 [2] [nM] | CC50 (HEK-293T) [nM] | CC50 [3] [nM] | Selectivity Index [4] | MEC [5] [nM] |
| --- | --- | --- | --- | --- | --- | --- | --- |
| CCOC(=O)c1cnc2ccc(-c3ccc(O)nc3)nc2c1N[C@H]1CC[C@H](CN(C)C)CC1 | > 7.5 | 1340 | > 10000 |  |  |  |  |
| CCNC(=O)c1cnc2ccc(-c3ccnc(N)c3)nc2c1N[C@H]1CC[C@H](CN(C)C)CC1 | > 216 | 46 |  | > 10000 | 330 |  | > 500 |
| CCOC(=O)c1cnc2ccc(-c3ccc(C(N)=O)cc3)nc2c1N[C@H]1CC[C@H](CN(C)C)CC1 | > 2 | 4660 | > 10000 |  |  |  |  |
| CCOC(=O)c1cnc2ccc(-c3ccc(N)cc3)nc2c1N[C@H]1CC[C@H](CN(C)C)CC1 | > 5 | 2100 | > 10000 |  |  |  |  |
| CCOC(=O)c1cnc2ccc(-c3ccnc(N)c3)nc2c1N[C@H]1CC[C@H](CN2CCCCC2)CC1 | 12 | 114 | 1350 |  |  |  |  |
| CCOC(=O)c1cnc2ccc(-c3cc(Cl)c(O)c(Cl)c3)nc2c1Nc1ccc(CN(C)C)cc1 | 146 | 26 | 3790 |  | 226 | 7.3 | 31 |
| CCOC(=O)c1cnc2ccc(-c3cc(Cl)c(O)c(Cl)c3)nc2c1N[C@H]1CC[C@H](CN2CCOCC2)CC1 | 71 | 7 | 491 |  |  |  |  |
| CCOC(=O)c1cnc2ccc(-c3ccnc(C)c3)nc2c1N[C@H]1CC[C@H](CN(C)C)CC1 | > 7 |  | > 10000 |  |  |  |  |
| CN(C)C[C@H]1CC[C@H](Nc2c(C(=O)N3CCOCC3)cnc3ccc(-c4cc(Cl)c(O)c(Cl)c4)nc23)CC1 | > 16 | 641 |  | > 10000 |  |  |  |
| CCOC(=O)c1cnc2ccc(-c3cc(Cl)c(O)c(Cl)c3)nc2c1N1CCC(C)CC1 | > 82 | 123 | > 10000 |  |  |  |  |
| CCOC(=O)c1cnc2ccc(-c3cc(Cl)c(O)c(Cl)c3)nc2c1N[C@H]1CC[C@H](C)CC1 |  | > 10000 | > 10000 |  |  |  |  |
| CCOC(=O)c1cnc2ccc(-c3ccc(C(=O)O)cc3)nc2c1N[C@H]1CC[C@H](CN(C)C)CC1 | > 10 | 990 | > 10000 |  |  |  |  |
| CC(=O)c1cnc2ccc(-c3cc(Cl)c(O)c(Cl)c3)nc2c1N[C@H]1CC[C@H](C(N)=O)CC1 | 153 | 11 | 1660 |  | 231 | 1.8 | 125 |
| CCCCCNC(=O)c1cnc2ccc(-c3cc(Cl)c(O)c(Cl)c3)nc2c1N[C@H]1CC[C@H](CN(C)C)CC1 | 4 | 5 | 19 |  |  |  |  |
| NC(=O)[C@H]1CC[C@H](Nc2c(CO)cnc3ccc(-c4cc(Cl)c(O)c(Cl)c4)nc23)CC1 | > 15 | 678 | > 10000 |  |  |  |  |
| CN(C)C[C@H]1CC[C@H](Nc2c(C#N)cnc3ccc(-c4cc(Cl)c(O)c(Cl)c4)nc23)CC1 | > 220 | 45 |  | > 10000 | 160 | 16 | 10 |
| CCOC(=O)c1cnc2ccc(-c3cc(Cl)c(O)c(Cl)c3)nc2c1N[C@H]1CC[C@H](C(=O)N2CCOCC2)CC1 | 21 | 97 | 3010 |  | 2080 | 8.3 | 250 |
| CCOC(=O)c1cnc2ccc(-c3ccc(O)cc3)nc2c1N[C@H]1CC[C@H](CN(C)C)CC1 | > 33 | 300 |  | > 10000 |  |  |  |
| CCOC(=O)c1cnc2ccc(-c3cc(Cl)c(O)c(Cl)c3)nc2c1N1CCCCC1 | 17 | 203 | 3460 |  |  |  |  |
| CCOC(=O)c1cnc2ccc(-c3cc(C)c(O)c(C)c3)nc2c1N[C@H]1CC[C@H](CN(C)C)CC1 | > 842 | 12 |  | > 10000 | > 10000 | >40 | 250 |
| CCOC(=O)c1cnc2ccc(-c3cc(Cl)c(O)c(Cl)c3)nc2c1N[C@H]1CC[C@H](CNC(C)=O)CC1 | 217 | 15 |  | 3340 | 1020 | 15 | 68 |
